In ChEMBL document CHEMBL4261646, “Bisphosphonate Inhibitors of Mammalian Glycolytic Aldolase” (J Med Chem, 2018):
Values belong to the compound of their own block, whether it stands above or below them. Calls of active or inactive are those of the source. The calls are words filed in the database; no cut-off is given here.

Legend:
[1] = tested on: HeLa; experiment: Growth inhibition of human HeLa cells at 1 to 50 uM after 24 to 72 hrs by trypan blue exclusion assay; format: functional, cell-based
In short: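 HeLa cells were seeded at 3 x 10^5 cells/plate and grown in DMEM at 37 °C/5% CO2 with filter-sterilized inhibitor for 24, 48 or 72 h. Cells were trypsinized (0.25%), pelleted and resuspended. Total cells were counted by Trypan blue exclusion on a hemocytometer. At least three independent experiments; Student's two-tailed t-test.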

[2] = Competitive-inhibition of fructose-bisphosphate aldolase (unknown origin) using FBP as substrate and […] in presence of constant enzyme concentration by UV-Vis spectrophotometry dependent TIM/GDH coupled assay based double-reciprocal plot analysis; parameters: species or system Homo sapiens
In short: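 Recombinant rabbit muscle aldolase at 0.01 μg/mL in TIM/GDH-coupled assay (NADH oxidation at 340 nm, 25 °C, Tris-acetate pH 7.5, 0.3 mM NADH).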

[3] = (§1) Dual competitive-inhibition of fructose-bisphosphate aldolase (unknown origin) using FBP as substrate and […] in presence of constant enzyme concentration by UV-Vis spectrophotometry dependent TIM/GDH coupled assay based double-reciprocal plot analysis; parameters: species or system Homo sapiens
In short: (§2)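 Recombinant rabbit muscle aldolase was expressed in E. coli BL21-SI. Cleavage of FBP was coupled to TIM/GDH, and NADH oxidation was followed at 340 nm at 25 °C. Buffer was 50 mM Tris-acetate pH 7.5 with 1 mM EDTA and 0.3 mM NADH. Initial rates were fitted to a two-site reversible linear competitive model. At least three independent assays.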

[4] = as §1, with “origin) assessed as inhibition constant for two competitive binding sites in enzyme active site” for “origin)”; parameters: species or system Homo sapiens; in short: as §2
[5] = Inhibition of fructose-bisphosphate aldolase (unknown origin); parameters: species or system Homo sapiens
[6] = Inhibition of fructose-bisphosphate aldolase (unknown origin) using FBP as substrate and NADH preincubated for 180 mins followed by substrate addition by UV-Vis spectrophotometry based TIM/GDH coupled assay; parameters: species or system Homo sapiens
In short: (§3)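 Recombinant rabbit muscle aldolase was pre-incubated for the listed time with inhibitor at 0.01–20 μM, then assayed with 10 μM FBP. Cleavage was read by TIM/GDH coupling as NADH oxidation at 340 nm, 25 °C, in 50 mM Tris-acetate pH 7.5, 1 mM EDTA, 0.3 mM NADH. IC50 was taken from a 4-parameter fit; at least three independent assays.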

[7] = Slow binding inhibition of fructose-bisphosphate aldolase (unknown origin) assessed as dibasic species population adjusted overall inhibition constant using FBP as substrate and NADH by UV-Vis spectrophotometry dependent TIM/GDH coupled assay based Dixon plot analysis; parameters: species or system Homo sapiens; conditions: read-out: Ki(app)
[8] = Slow binding inhibition of fructose-bisphosphate aldolase (unknown origin) assessed as dibasic species population adjusted dissociation constant using FBP as substrate and NADH by UV-Vis spectrophotometry dependent TIM/GDH coupled assay based Dixon plot analysis; parameters: species or system Homo sapiens; conditions: read-out: Ki(app)
[9] = Slow binding inhibition of fructose-bisphosphate aldolase (unknown origin) assessed as overall inhibition constant using FBP as substrate and NADH by UV-Vis spectrophotometry dependent TIM/GDH coupled assay based Dixon plot analysis; parameters: species or system Homo sapiens
In short: (§4)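 Recombinant rabbit muscle aldolase, TIM/GDH-coupled NADH oxidation at 340 nm, 25 °C, in Tris-acetate pH 7.5 buffer with 1 mM EDTA and 0.3 mM NADH. Progress curves were recorded with 20–200 μM FBP and 0.5–75 μM inhibitor. Slow-binding constants came from non-linear regression under the Morrison–Walsh model; at least three independent assays.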

[10] = tested on: HEK293; experiment: Growth inhibition of HEK293 cells at 1 to 50 uM after 24 to 72 hrs by trypan blue exclusion assay; format: cell-based; conditions: human, hek293, 50 µM
In short: (§5)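 Cells seeded in DMEM (HeLa 3 x 10^5, HEK293 2 x 10^5 per plate) were kept at 37 °C, 5% CO2 with filter-sterilized compound for 24, 48 or 72 h. Cells were trypsinized and total counts made by Trypan blue exclusion on a hemocytometer. Student's two-tailed t-test; at least three independent experiments.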

[11] = Slow binding inhibition of fructose-bisphosphate aldolase (unknown origin) assessed as dissociation constant using FBP as substrate and NADH by UV-Vis spectrophotometry dependent TIM/GDH coupled assay based Dixon plot analysis; parameters: species or system Homo sapiens; in short: as §4
[12] = Inhibition of fructose-bisphosphate aldolase (unknown origin) using FBP as substrate and NADH preincubated for 10 mins followed by substrate addition by UV-Vis spectrophotometry based TIM/GDH coupled assay; parameters: species or system Homo sapiens; in short: as §3
[13] = Inhibition of fructose-bisphosphate aldolase (unknown origin) using FBP as substrate and NADH preincubated for 90 mins followed by substrate addition by UV-Vis spectrophotometry based TIM/GDH coupled assay; parameters: species or system Homo sapiens; in short: as §3
[14] = Inhibition of fructose-bisphosphate aldolase (unknown origin) using FBP as substrate and NADH preincubated for 0 mins followed by substrate addition by UV-Vis spectrophotometry based TIM/GDH coupled assay; parameters: species or system Homo sapiens; in short: as §3
[15] = tested on: HeLa; experiment: Growth inhibition of human HeLa cells assessed as transport efficiency corrected EC50 for after 72 hrs by trypan blue exclusion assay relative to control; format: functional, cell-based
[16] = tested on: HeLa; experiment: Growth inhibition of human HeLa cells at 10 uM after 72 hrs by trypan blue exclusion assay relative to control; format: functional; conditions: read-out: GI; in short: as §5
[17] = tested on: HeLa; experiment: Growth inhibition of human HeLa cells after 72 hrs by trypan blue exclusion assay relative to control; format: functional, cell-based; in short: as §5
[18] = tested on: HeLa; experiment: Growth inhibition of human HeLa cells at 50 uM after 72 hrs by trypan blue exclusion assay relative to control; format: functional; conditions: read-out: GI; in short: as §5
[19] = Inhibition of fructose-bisphosphate aldolase (unknown origin) using FBP as substrate and NADH preincubated for 30 mins followed by substrate addition by UV-Vis spectrophotometry based TIM/GDH coupled assay; parameters: species or system Homo sapiens; in short: as §3
[20] = Inhibition of rabbit muscle fructose-bisphosphate aldolase using FBP as substrate and NADH by spectrophotometry based coupled enzyme assay; parameters: species or system Oryctolagus cuniculus
In short: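 Recombinant rabbit muscle aldolase was expressed in E. coli. FBP cleavage was coupled to triose-phosphate isomerase/glycerol-3-phosphate dehydrogenase, and NADH oxidation was read at 340 nm at 25 °C. Buffer was 50 mM Tris-acetate pH 7.5 with 1 mM EDTA and 0.3 mM NADH. Reactions were started by adding enzyme. At least three independent assays.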

Ki [2]: 42000 nM
SMILES: O=P(O)(O)Oc1ccc(C(P(=O)(O)O)P(=O)(O)O)cc1
growth inhibition (GI) [1]: inactive

Ki [3]: 13000 nM | Ki [4]: 9000 nM
SMILES: O=P(O)(O)C(c1ccc2cc(O)ccc2c1)P(=O)(O)O

SMILES: O=P(O)(O)Oc1ccc2cc(OP(=O)(O)O)ccc2c1
Ki [5]: 280 nM | Ki [2]: 280 nM

SMILES: O=P([O-])([O-])Oc1ccc2cc(C(P(=O)([O-])[O-])P(=O)([O-])[O-])ccc2c1.[Li+].[Li+].[Li+].[Li+].[Li+].[Li+]
IC50 [6]: 68 nM | Ki [7]: 7.6 nM | Ki [8]: 56 nM | Ki [9]: 38 nM | growth inhibition (GI) [10]: Non-Toxic | Ki [11]: 280 nM | IC50 [12]: 170 nM | IC50 [13]: 60 nM | IC50 [14]: 670 nM | EC50 [15]: 75 nM | inhibition of growth at 10 µM [16]: 30% | EC50 [17]: 50000 nM | inhibition of growth at 50 µM [18]: 50% | IC50 [19]: 130 nM

Ki [20]: 120000 nM
SMILES: O=C(COP(=O)(O)O)[C@@H](O)[C@@H](O)[C@H](O)COP(=O)(O)O
